Screens from PubChem BioAssay.
In the library only some 4% were active in any assay of this set; here they are far more common.
TAAR1 ag – human TAAR1 agonism; CHO RD-HGA16 TAAR1, Fluo-8 calcium fluorescence; vehicle wells 0%, saturating PEA agonist 100%; activation, % at 3 µM; 360,000 tested, 0.99% active; AID 624467;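 active = activation above the mean activation of all test compounds in the run plus 3 SD, cut at about 38% in these data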
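Test system: RD-HGA16 (CHO) cells co-expressing Gα16 and hTAAR1; dosing: one-point dosing at 3 µM (nominal); timing: 17-24 h seeding, 75 min 37 °C dye, 30 min RT; signal: kinetic Fluo-8 calcium fluorescence; read-out basis: % activation relative to PEA EC100 response; controls: DMSO and PEA EC100; replicates: n 1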
OX1R antag-1 – human HCRTR1 antagonism; O43613; CHO/OX1R cells, Fluo-8 calcium fluorescence, orexin A; inhibition, % at 5 µM; 330,000 tested, 0.43% active;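 active = inhibition above its plate's threshold, mean inhibition of all tested compounds on the plate plus 3 SD, cut at about 37% in these data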;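 note: 0% = orexin A challenge wells and 100% = SB-334867-A antagonist wells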
Target sequence (O43613 whole entry, looked up): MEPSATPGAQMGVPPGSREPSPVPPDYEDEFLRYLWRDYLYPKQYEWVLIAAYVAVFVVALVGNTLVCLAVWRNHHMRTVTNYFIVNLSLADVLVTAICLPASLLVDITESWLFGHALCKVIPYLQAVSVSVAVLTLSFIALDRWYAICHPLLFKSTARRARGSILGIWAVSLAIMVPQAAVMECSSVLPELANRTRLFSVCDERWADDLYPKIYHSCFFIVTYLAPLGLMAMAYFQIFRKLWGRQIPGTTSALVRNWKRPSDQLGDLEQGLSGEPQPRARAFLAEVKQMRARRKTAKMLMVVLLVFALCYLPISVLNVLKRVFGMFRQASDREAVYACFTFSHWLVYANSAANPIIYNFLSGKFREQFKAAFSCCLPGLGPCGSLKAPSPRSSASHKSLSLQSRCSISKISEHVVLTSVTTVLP
OX1R antag-2 – antagonists of human orexin 1 receptor (OX1R). OX1R-expressing cells, FRET antagonist read-out. O43613. 330,000 tested, 1.8% active. AID 485270. inhibition, % at 6.6 µM; in the data active = inhibition mostly above about 38%, no sharp cut-off; inactive = mostly below about 40%;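 note: 0% = agonist challenge alone and 100% = reference antagonist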
CHO parental Ca – counter-screen for OX1R antagonists: effect in parental CHO cells | parental CHO-K1, ATP-induced calcium, Fluo-8 fluorescence | inhibition, % at 5.6 µM | 330,000 tested, 0.63% active;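 active = inhibition above that plate's mean sample inhibition plus 3 SD, cut at about 26% in these data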;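 note: 0% = ATP-challenged DMSO wells and 100% = DMSO wells without ATP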
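Material: parental CHO cells / Compound: single nominal dose of 5.6 µM per compound / Signal: Fluo-8 fluorescence / Replicates: singlicate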
TAAR1 antagonist – human TAAR1 antagonism; CHO RD-HGA16 TAAR1, Fluo-8 calcium fluorescence, antagonist; inhibition, % at 3 µM; 360,000 tested, 1.5% active; AID 624466;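 active = inhibition above a per-plate cutoff, the mean inhibition of test compounds on that plate plus 3 SD, cut at about 49% in these data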;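 note: 0% = DMSO plus EC80 beta-PEA response and 100% = DMSO alone without agonist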
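System: CHO RD-HGA16 cells bearing hTAAR1. Reagent: EC80 β-phenethylamine stimulus. Schedule: seeding 17-24 h prior, 75-min 37 °C, 30-min RT dye loading. Signal: Fluo-8 intracellular calcium dye fluorescence, real-time kinetic reads. Read-out: % inhibition from peak post-agonist over basal fluorescence ratio. Benchmarks: vehicle wells and EC80 agonist wells. Replicates: n of 1.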
Active calls of the source: *; . = not tested or not shown; ! = repeats disagree.

SMILES | TAAR1 ag | OX1R antag-1 | OX1R antag-2 | CHO parental Ca | TAAR1 antagonist
Nc1c(C(=O)NCCCc2ccccc2)c2nc3ccccc3nc2n1Cc1cccs1 | 37* | -10 | 17 | -16 | -10
Clc1ccc([C@H]2CC3CCC2N3)cn1 (stereo partly drawn) | 5 | . | . | . | -33
O=C(O)COc1ccc(Cl)cc1Cl | 1 | -5 | 13 | -3 | -8
O=C1OCc2cc(N=Nc3c(O)[nH]c(=O)[nH]c3=O)ccc21 | 3 | -1 | 42* | -7 | -4
CCN(CC)CCC(=O)O[C@H]1CC[C@]2(C)C3CC[C@@]4(C)C(CC[C@]4(C)O)C3CC[C@H]2C1 (stereo partly drawn) | 43* | 19 | 5 | 0 | 60*
N#CC(C#N)=NNc1ccc(-n2ccc(C(F)(F)F)n2)cc1 | 6 | 53* | 61* | 50* | 9
O=C(NC1CCCCC1)N1Cc2ccc(Br)cc2-n2nncc2C1 | 3 | . | . | . | -14
C[C@]12CCC3C(CC[C@H]4C[C@@H](O)CC[C@]34C)C1CC[C@@]2(O)C(F)(F)F (stereo partly drawn) | 3 | 2 | 10 | 3 | 12
Fc1cccc(-c2ccc3c(c2)CNCc2cnnn2-3)c1 | -2 | . | . | . | -1
CCC1C2CC3C4N(C)c5ccccc5C45CC(C2C5O)N3C1O (stereo not drawn) | 1 | . | . | . | 4
C[C@H](Cc1ccc(OCC(=O)O)cc1)NC[C@H](O)c1cccc(Cl)c1 | 7 | . | . | . | -6
CC(C)c1ccc(N=Nc2c(O)[nH]c(=O)[nH]c2=O)cc1 | 1 | -7 | 20 | -1 | -12
COc1ccccc1OP(=O)(Nc1cccnc1)Oc1ccccc1OC | 15 | -4 | 10 | -10 | 60*
CC(C)C(CN1CCC(C)(c2cccc(O)c2)[C@@H](C)C1)NC(=O)C1Cc2ccc(O)cc2CN1 (stereo partly drawn) | 2 | . | . | . | 1
CCOCCCn1c(N)c(C(=O)Nc2sc3c(c2C(=O)OC)CCCC3)c2nc3ccccc3nc21 | 21 | -9 | 12 | -6 | 64*
Cc1cccc(N2C(=O)NC(=O)/C(=C\c3cnc(-c4ccccc4)nc3)C2=O)c1 | 3 | -5 | 5 | 1 | -2
Cc1cccc(NP(=O)(Oc2ccccc2F)Oc2ccccc2F)c1 | 4 | -11 | 9 | -7 | 53*
Oc1cc(Cl)ccc1Oc1ccc(Cl)cc1Cl | -2 | 25 | 45* | 67* | 50*
O=C(NCC1=C(c2cccc3ccccc23)C[C@@H]2CC[C@H]1N2Cc1ccco1)c1cccs1 | 2 | . | . | . | -13
CCOC(=O)C1CCCN(c2ccc([N+](=O)[O-])c3nonc23)C1 (stereo not drawn) | 225* | . | . | . | 71*
Cc1cccc(OP(=O)(Oc2ccccc2)OC(c2ccccc2)C(F)(F)F)c1 (stereo not drawn) | 1 | -31 | 40 | 37 | 51*
COC(=O)C1C(OC(=O)c2ccccc2)CC2CCC1[N+]2(C)C (stereo not drawn) | 1 | . | . | . | -17
O=C1NC(=O)N(c2ccccc2)C(=O)/C1=C/c1ccc(Sc2ccccc2)o1 | . | 8 | 8 | -4 | .
CCCCNC(C)Cc1ccccc1 (stereo not drawn) | 1 | -5 | 11 | -2 | 2
NC(Cc1ccccc1)c1csc(Nc2ccccn2)n1 (stereo not drawn) | 6 | . | . | . | 12
SMILES | TAAR1 ag | OX1R antag-1 | OX1R antag-2 | CHO parental Ca | TAAR1 antagonist
Cc1ccc(N2Cc3ccccc3-n3nncc3C2)cc1 | 0 | . | . | . | -16
CCC12CCN(CC3(O)CC3)C(Cc3ccc(O)cc31)C2(C)C (stereo not drawn) | 1 | . | . | . | 13
Cc1cc(C)cc(N2C(=O)NC(=O)/C(=C\c3cccn3-c3ccccc3)C2=O)c1 | 43* | -5 | 21 | -22 | 47
COc1ccc(CC(C)NCCC(c2ccccc2)c2ccccc2)cc1 (stereo not drawn) | 42* | -8 | 7 | 2 | 43
Cc1ccc2c(c1N)C(=O)c1ccccc1C2=O | 5 | 19 | 40* | 4 | 12
Clc1ccc(COC(Cn2ccnc2)c2ccc(Cl)cc2Cl)c(Cl)c1 (stereo not drawn) | 19 | 39*! | 25*! | 43*! | 53*!
O=C1NC(=O)N(c2ccccc2F)C(=O)/C1=C/c1ccc(Sc2nc3ccccc3[nH]2)o1 | 74* | 41 | 17 | 38 | 57*
N/C(=N\[N+](=O)[O-])N/N=C/c1ccc(O)cc1 | 18 | -8 | 10 | 1 | -17
C[C@]12CC[C@H](O)CC1=CCC1C2CC[C@]2(C)C(=O)[C@H](Br)CC12 (stereo partly drawn) | 12 | 6 | 7 | -15 | 59*
Cc1cccc(N=C2c3cc([N+](=O)[O-])ccc3-c3c2cc([N+](=O)[O-])cc3[N+](=O)[O-])c1 | 4 | . | . | . | -16
NC(Cc1ccc(Cl)cc1)c1csc(Nc2ccccn2)n1 (stereo not drawn) | 44* | . | . | . | 29
C[C@]12CC[C@H](O)CC1=CC[C@@H]1[C@@H]2CC[C@]2(C)C(=O)CC[C@@H]12 | 7 | -5 | 15 | -8 | -21
Nc1nonc1C(=O)N/N=C/c1ccc([N+](=O)[O-])o1 | 2 | -6 | 75* | -2 | 0
CN1OC[C@@H]2CN3C4(C[C@@H]21)c1ccccc1C3(c1ccccc1)c1ccccc14 | 1 | . | . | . | -36
N#Cc1ccc2nc(-c3ccc(CN4CCC(n5c(=O)[nH]c6cc(Cl)ccc65)CC4)cc3)c(-c3ccccc3)nc2c1 | 2 | . | . | . | 25
Oc1ccc(-[n+]2c(-c3ccccc3)cc(-c3ccccc3)cc2-c2ccccc2)cc1 | 2 | 37 | 20 | 44* | 31
Clc1ccc(C[n+]2c(-c3ccccc3)cc(-c3ccccc3)cc2-c2ccccc2)cc1 | 9 | 63* | 3 | 63* | 21
CCOc1ccc(-n2c(O)c(N=Nc3c(C)n(C)n(-c4ccccc4)c3=O)c(=O)[nH]c2=O)cc1 | 0 | -2 | 39* | 6 | -30
Fc1ccc(C[n+]2c(-c3ccccc3)cc(-c3ccccc3)cc2-c2ccccc2)cc1 | 10 | 15 | 19 | 23 | 9
CN(C(=O)COC(=O)c1cn(C)c2ccccc12)C1CCCCC1 | 16 | 22 | 38* | -12 | 9
O=C1NS(=O)c2cc([N+](=O)[O-])cc([N+](=O)[O-])c21 (stereo not drawn) | 10 | -1 | 67* | -8 | -11
O=CNc1ccc(OP(=O)(Oc2ccccc2)Oc2ccccc2)cc1 | -1 | -10 | 12 | -16 | 9
Cc1cc(N2CCNC[C@@H]2C)ccc1N1CC[C@@H](O)C1 | 3 | . | . | . | -28
NC(Cc1ccc(F)cc1)c1csc(Nc2cnccn2)n1 (stereo not drawn) | 10 | . | . | . | -13
C[C@H]1CNCCN1c1ccc(N2CC[C@@H](O)C2)c(C#N)c1 | 2 | . | . | . | -21
NC(Cc1ccc(F)cc1)c1csc(Nc2ccccn2)n1 (stereo not drawn) | 40* | . | . | . | 8
